This note sets out measurements from ChEMBL document CHEMBL1157169, “A class of novel nitronyl nitroxide labeling basic and acidic amino acids: synthesis, application for preparing ESR optionally labeling peptides, and bioactivity investigations” (Bioorg Med Chem, 2008).

Where a SMILES comes first, the peptide text is derived from it. The star is where a group is joined. X1 = CC1(C)N(O)C(c2ccc(OCCN*)cc2)=[N+]([O-])C1(C)C

For orientation: inhibition means the percentage by which the read-out fell short of the control. One may read the EC50 as the midpoint of the concentration-response curve.

Data set [1] concerns Aorta. Nature of the data set: Nitric oxide radical scavenging activity in rat aortic strip assessed as inhibition of acetylcholine-induced vasorelaxation at 10 uM. Type of data set: functional, tissue-based.
Data set [2] concerns Aorta. Description: Nitric oxide radical scavenging activity in rat aortic strip assessed as inhibition of acetylcholine-induced vasorelaxation at 1 uM. In kind it is functional, tissue-based.
Data set [3] relates to Aorta. Nature of the data set: Nitric oxide radical scavenging activity in rat aortic strip assessed as inhibition of acetylcholine-induced vasorelaxation at 100 uM. In kind it is functional, tissue-based.
Data set [4] has as its system PC-12. Nature of the data set: Radical scavenging activity in rat PC12 cells assessed as inhibition of nitric oxide radical-induced cell damage by MTT assay. In kind it is functional, cell-based. The procedure, abridged:
(§1)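 PC12 cells grown in DMEM with 10% heat-inactivated horse serum, 5% FBS and 1.0 mM pyruvate at 37 °C, 5% CO2. Seeded at 20,000 cells/well on poly-L-lysine and attached 24 h. Pretreated 1 h with 12.5–200 µM compound. Damage induced by SNP 2 mM for 2 h (NO), H2O2 1 mM for 1 h, or H2O2 1 mM/Fe(II) 30 µM for 1 h (·OH). Media replaced, cells incubated 14 h, survival measured by MTT.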

Data set [5] has as its system PC-12. Nature of the data set: Radical scavenging activity in rat PC12 cells assessed as inhibition of hydrogen peroxide radical-induced cell damage by MTT assay. In kind it is functional, cell-based. In short, it runs like this:
as §1

The subject of data set [6] is PC-12. Nature of the data set: Radical scavenging activity in rat PC12 cells assessed as inhibition of hydroxyl radical-induced cell damage by MTT assay. In kind it is functional, cell-based. The procedure, abridged:
as §1
Background: Tetrazolium assays rely on reduction of a dye to a coloured formazan, in cell work by metabolically active cells.

Data set [7] relates to Plasma. Description: Thrombolytic activity in rabbit plasma assessed as euglobulin clot lysis time at 4.5 uM. Type of data set: functional, Oryctolagus cuniculus. In short, it runs like this:
(§2)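 Rabbit plasma diluted 1:20 in water and precipitated at pH 5.7 with 0.25% acetic acid for 30 min at 4 °C. Centrifuged at 2000g for 15 min. […] Sample added and time to clot lysis recorded.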

The test system of data set [8] is Plasma. Nature of the data set: Thrombolytic activity in rabbit plasma assessed as euglobulin clot lysis time at 2.2 uM. In kind it is functional, Oryctolagus cuniculus. In short, it runs like this: as §2
The test system of data set [9] is Plasma. Description: Thrombolytic activity in rabbit plasma assessed as euglobulin clot lysis time at 1.1 uM. In kind it is functional, Oryctolagus cuniculus. The procedure, abridged: as §2
For data set [10], the species on record is Oryctolagus cuniculus. Nature of the data set: Thrombolytic activity against rabbit fibrinogen assessed as fibrinogen lysis area at 4.5 uM. In short, it runs like this:
(§3)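 Equal volumes of 0.3% rabbit fibrinogen and 0.95% agarose in 50 mM sodium barbiturate buffer (pH 7.8), coagulated with thrombin (100 IU/mL). After 30 min at 4 °C, 5 mm wells were punched and 30 µl of sample in NS added per well. Plates incubated and lysis area measured in mm². ANOVA.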

For data set [11], the species on record is Oryctolagus cuniculus. Description: Thrombolytic activity against rabbit fibrinogen assessed as fibrinogen lysis area at 2.2 uM. In short, it runs like this:
as §3

For data set [12], the species on record is Oryctolagus cuniculus. Nature of the data set: Thrombolytic activity against rabbit fibrinogen assessed as fibrinogen lysis area at 1.1 uM. The procedure, abridged: as §3
The subject of data set [13] is Rattus norvegicus. Nature of the data set: Thrombolytic activity in Wistar rat assessed as reduction in thrombus weight at 10 umol/kg. Type of data set: functional. In short, it runs like this:
(§4)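 Male Wistar rats (200–300 g) anesthetized with pentobarbital sodium (80.0 mg/kg, ip). A steel helix was left 15 min in 1.0 ml carotid artery blood, and the helix with thrombus was weighed. It was placed in a polyethylene tube filled with heparin sodium (50 IU/ml NS) inserted into the left jugular vein. Heparin was injected, then compound dissolved in NS. Read-out is reduction in thrombus weight.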

Data set [14] concerns Rattus norvegicus. Nature of the data set: Thrombolytic activity in Wistar rat assessed as reduction in thrombus weight at 5 umol/kg. In kind it is functional. The procedure, abridged: as §4
Data set [15] concerns Rattus norvegicus. Description: Thrombolytic activity in Wistar rat assessed as reduction in thrombus weight at 2.5 umol/kg. In kind it is functional. In short, it runs like this:
as §4

A short description of data set [16]: Aqueous stability assessed as decomposition time at pH 2.0. Type of data set: physicochemical. The following applies: buffer. In short, it runs like this: (§5)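 Each sample dissolved in aqueous solution at pH 2.0, 7.4 or 11.5 (final 10^-2 mM) and held at room temperature for up to 200 h. Decomposition followed by TLC (CHCl3/CH3OH, 20:1). Value is the time at which decomposition appeared.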

Data set [17] is described as follows: Aqueous stability assessed as decomposition time at pH 7.4. In kind it is physicochemical. The following applies: buffer. The procedure, abridged: as §5
Data set [18] can be described thus: Aqueous stability assessed as decomposition time at pH 11.5. In kind it is physicochemical. As to conditions: buffer. In short, it runs like this:
as §5

In data set [19] the test system is Blood. Description: Inhibition of 10 uM adenosine diphosphate-induced platelet aggregation in rabbit blood. Type of data set: functional, Oryctolagus cuniculus. The procedure, abridged:
(§6)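 Platelet-rich plasma made by centrifuging normal rabbit blood anticoagulated with sodium citrate (3.8% final). Platelets adjusted to 2×10^5/µl with autologous plasma. Aggregation induced by PAF or ADP (final 10^-5–10^-7 M) and read by turbidimetry in an aggregometer. Maximal aggregation rate (Am%) taken as peak height of the curve.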

In data set [20] the test system is Blood. Nature of the data set: Inhibition of 1 uM adenosine diphosphate-induced platelet aggregation in rabbit blood. In kind it is functional, Oryctolagus cuniculus. The procedure, abridged:
as §6

For data set [21], the system named is Blood. Description: Inhibition of 0.1 uM adenosine diphosphate-induced platelet aggregation in rabbit blood. In kind it is functional, Oryctolagus cuniculus. The procedure, abridged: as §6
Data set [22] relates to Blood. Nature of the data set: Inhibition of 10 uM platelet activating factor-induced platelet aggregation in rabbit blood. In kind it is functional, Oryctolagus cuniculus. The procedure, abridged:
as §6

Data set [23] relates to Blood. Description: Inhibition of 1 uM platelet activating factor-induced platelet aggregation in rabbit blood. Type of data set: functional, Oryctolagus cuniculus. In short, it runs like this:
as §6

Data set [24] concerns Blood. Description: Inhibition of 0.1 uM platelet activating factor-induced platelet aggregation in rabbit blood. Type of data set: functional, Oryctolagus cuniculus. In short, it runs like this: as §6
Data set [25] deals with Rattus norvegicus. Description: Antithrombotic activity in Wistar rat assessed as wet thrombus weight at 5 umol/kg. Type of data set: functional. In short, it runs like this: (§7)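 Male Wistar rats (250–300 g) anesthetized with pentobarbital sodium (80.0 mg/kg, ip). The right carotid artery and left jugular vein were cannulated via a polyethylene tube containing a thread, filled with NS or compound dissolved in NS (vehicle NS). Blood shunted 15 min. The thread was weighed wet, then after 2 weeks in a desiccator weighed dry. n = 10, ANOVA.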

Data set [26] deals with Rattus norvegicus. Nature of the data set: Antithrombotic activity in Wistar rat assessed as dry thrombus weight at 5 umol/kg.
The subject of data set [27] is Rattus norvegicus. Description: Antithrombotic activity in Wistar rat assessed as wet thrombus weight at 20 mg/kg. Type of data set: functional. The procedure, abridged:
as §7

Data set [28] relates to Rattus norvegicus. Nature of the data set: Antithrombotic activity in Wistar rat assessed as dry thrombus weight at 20 mg/kg. Type of data set: functional. In short, it runs like this:
as §7

`C[C@H](NC(=O)[C@@H]1CCCN1)C(=O)N[C@@H](CCCCNC(=O)COc1ccc(C2=[N+]([O-])C(C)(C)C(C)(C)N2O)cc1)C(=O)O`: the inhibition in the data set on Aorta [1] is 73.9%; with Aorta [2], 26.6%; with Aorta [3] it was 99.1%. The values for the EC50 in the data set with PC-12 [4], with PC-12 [5] and in the data set on PC-12 [6] were 89 µM, 28.8 µM and 99 µM, respectively. In addition, the Time in the data set on Plasma [7] was found to be 102.95 min; with Plasma [8] it was 128.8 min; in the data set with Plasma [9], 149 min. Also, the Activity in the data set listed under Oryctolagus cuniculus [10] is 234 mm2; in the data set listed under Oryctolagus cuniculus [11], 216 mm2; in the data set filed under Oryctolagus cuniculus [12], 197 mm2; with Rattus norvegicus [13] it was 24.2 mg; in the data set on Rattus norvegicus [14], 15.38 mg; with Rattus norvegicus [15] it was 11.06 mg.
`CC1(C)N(O)C(c2ccc(OCC(=O)O)cc2)=[N+]([O-])C1(C)C`: the inhibition in the data set with Aorta [1] was found to be 72.4%; in the data set on Aorta [2], 25.3%; with Aorta [3], 99%. The Time in [16] was greater than 200 h; in data set [17], greater than 200 h; in [18], greater than 200 h; with Plasma [7], 223.11 min. For the same molecule, the EC50 in the data set with PC-12 [4] is 92.3 µM; in the data set on PC-12 [5], 31.6 µM. The “inhibition (INH)” value is given as 51.98% in the data set on Blood [19]; 50.65% in the data set on Blood [20]; 49.33% with Blood [21]; 53.8% with Blood [22]; 51.4% in the data set on Blood [23]; 52.45% in the data set with Blood [24]. Besides, the Activity in the data set with Rattus norvegicus [25] amounted to 38.76 mg; in the data set listed under Oryctolagus cuniculus [10], 26.6 mm2; in the data set on Rattus norvegicus [13], 12.11 mg. Besides, in the data set with Rattus norvegicus [26], the dry thrombus weight came out at 6.67 mg.
Regarding `CC(=O)Oc1ccccc1C(=O)O` [ASPIRIN], the results for the Activity in the data set on Rattus norvegicus [27] and in the data set with Rattus norvegicus [28] were 24.16 mg and 4.04 mg, respectively.
`CC1(C)N(O)C(c2ccc(OCCNC(=O)C[C@H](NC(=O)CNC(=O)[C@@H](N)CCCNC(=N)N)C(=O)N[C@@H](CO)C(=O)O)cc2)=[N+]([O-])C1(C)C` (H-RGD(X1)S-OH): the results for the inhibition in the data set with Aorta [1], with Aorta [2] and with Aorta [3] were 71.3%, 24% and 95.9%, respectively. Moreover, the EC50 in the data set with PC-12 [4] is 92.9 µM; in the data set on PC-12 [5], 32 µM; in the data set on PC-12 [6], 102 µM. For the same molecule, the “inhibition (INH)” value in the data set with Blood [19] was 50%; in the data set on Blood [20], 39.43%; in the data set with Blood [21], 16.11%; in the data set with Blood [22], 51.59%; in the data set with Blood [23], 34.33%; in the data set with Blood [24], 21.52%. Also, in the data set with Rattus norvegicus [25], the Activity is 25.01 mg. Besides, the dry thrombus weight with Rattus norvegicus [26] was found to be 4.08 mg.
Take `C[C@H](NC(=O)[C@@H]1CCCN1)C(=O)N[C@@H](CCCCN)C(=O)O` (H-Pro-Ala-Lys-OH): the inhibition in the data set on Aorta [1] came to 6.1%; in the data set on Aorta [2], 4.5%; in the data set on Aorta [3] it was 9.5%. For the same molecule, the Time in the data set on Plasma [7] worked out at 101.6 min. For the same molecule, the Activity amounted to 214 mm2 in the data set filed under Oryctolagus cuniculus [10] and 24.11 mg in the data set on Rattus norvegicus [13].
Take `CC1(C)N(O)C(c2ccc(O)cc2)=[N+]([O-])C1(C)C`: the inhibition stood at 73.1% in the data set with Aorta [1], 26.1% with Aorta [2] and 99.2% with Aorta [3]. For the same molecule, the Time in data set [16], in data set [17] and in data set [18] was greater than 200 h each time. In addition, the EC50 with PC-12 [4] was 40 µM; in the data set on PC-12 [5] it was 49.1 µM; in the data set on PC-12 [6], 56.9 µM. Besides, the “inhibition (INH)” value in the data set with Blood [19] came to 49.28%; with Blood [20], 50.39%; with Blood [21] it was 49.01%; with Blood [22], 54%; in the data set on Blood [23] it was 52.45%; with Blood [24], 53.04%. The Activity with Rattus norvegicus [25] was 38.9 mg. Besides, the dry thrombus weight in the data set with Rattus norvegicus [26] is on record as 6.8 mg.
